Measurements from ChEMBL document CHEMBL1926565, “Synthesis, antiproliferative activities and telomerase inhibition evaluation of novel asymmetrical 1,2-disubstituted amidoanthraquinone derivatives” (Eur J Med Chem, 2012).

Key:
Type in all cases: functional
RPMI-8226 = test: Cytotoxicity against human RPMI8226 cells assessed as cellular growth at 10 uM
Procedure, shortened: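 Single-dose screen run by the NCI across its 60-human-tumour-cell-line panel; growth recorded for each cell line.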

HOP-92 = test: Anticancer activity against human HOP92 cells
Procedure, shortened: (§1)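 NCI 60-human-tumour-cell-line panel. Selected analogues were first run at one dose, then some were carried into multi-dose testing. GI50 (50% growth inhibition), TGI (total growth inhibition) and LC50 (50% cell kill) were read as values interpolated where the dose–response curves cross these levels.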

UACC-62 = test: Anticancer activity against human UACC62 cells; settings: for CC50: read-out: LC50 (the source's name)
SF-539 = test: Anticancer activity against human SF539 cells; settings: read-out: LC50 (the source's name); procedure, shortened: as §1
HCC 2998 = test: Anticancer activity against human HCC2998 cells; settings: for CC50: read-out: LC50 (the source's name); procedure, shortened: as §1
SNB-75 = test: Anticancer activity against human SNB75 cells; settings: for CC50: read-out: LC50 (the source's name); procedure, shortened: as §1
MOLT-4 = test: Anticancer activity against human MOLT4 cells; procedure, shortened: as §1
SNB-19 = test: Anticancer activity against human SNB19 cells; settings: read-out: LC50 (the source's name)
Procedure, shortened: (§2)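 Tested by the NCI in its 60-human-tumour-cell-line panel. Dose-response curves were run, and GI₅₀ (50% growth inhibition), TGI (total growth inhibition) and LC₅₀ (50% cell killing) were read as interpolated concentrations where the curves cross those levels.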

SN12C = test: Anticancer activity against human SN12C cells; settings: for CC50: read-out: LC50 (the source's name); procedure, shortened: as §1
NCI/ADR-RES = test: Anticancer activity against human NCI/ADR-RES cells; settings: for CC50: read-out: LC50 (the source's name); procedure, shortened: as §1
HCT-116 = test: Anticancer activity against human HCT116 cells; settings: for CC50: read-out: LC50 (the source's name); procedure, shortened: as §1
ACHN = test: Anticancer activity against human ACHN cells; settings: for CC50: read-out: LC50 (the source's name); procedure, shortened: as §1
SW-620 = test: Anticancer activity against human SW620 cells; settings: for CC50: read-out: LC50 (the source's name)
BT-549 = test: Anticancer activity against human BT549 cells; settings: for CC50: read-out: LC50 (the source's name); procedure, shortened: as §1
HL-60(TB) = test: Anticancer activity against human HL-60(TB) cells; procedure, shortened: as §2
MDA-MB-468 = test: Anticancer activity against human MDA-MB-468 cells; settings: for CC50: read-out: LC50 (the source's name); procedure, shortened: as §1
UO-31 = test: Anticancer activity against human UO31 cells; settings: for CC50: read-out: LC50 (the source's name)
IGROV-1 = test: Anticancer activity against human IGROV1 cells; settings: for CC50: read-out: LC50 (the source's name); procedure, shortened: as §1
[1] = Anticancer activity against human Hs 578T cells; settings: for CC50: read-out: LC50 (the source's name); procedure, shortened: as §1
OVCAR-8 = test: Anticancer activity against human OVCAR8 cells; settings: for CC50: read-out: LC50 (the source's name); procedure, shortened: as §1
NCI-H460 = test: Anticancer activity against human NCI-H460 cells; procedure, shortened: as §1
HOP-62 = test: Anticancer activity against human HOP62 cells; procedure, shortened: as §1
MDA-MB-231 = test: Anticancer activity against human MDA-MB-231 cells; settings: for CC50: read-out: LC50 (the source's name); procedure, shortened: as §1
KM12 = test: Anticancer activity against human KM12 cells; procedure, shortened: as §1
MDA-MB-435 = test: Anticancer activity against human MDA-MB-435 cells; settings: for CC50: read-out: LC50 (the source's name); procedure, shortened: as §1
NCI-H226 = test: Anticancer activity against human NCI-H226 cells; settings: for CC50: read-out: LC50 (the source's name); procedure, shortened: as §1
A549 = test: Anticancer activity against human A549 cells; settings: for CC50: read-out: LC50 (the source's name); procedure, shortened: as §1
EKVX = test: Anticancer activity against human EKVX cells; settings: for CC50: read-out: LC50 (the source's name); procedure, shortened: as §1
CCRF-CEM = test: Anticancer activity against human CCRF-CEM cells; procedure, shortened: as §1
DU-145 = test: Anticancer activity against human DU145 cells; settings: for CC50: read-out: LC50 (the source's name); procedure, shortened: as §1
U-251 = test: Anticancer activity against human U251 cells; settings: for CC50: read-out: LC50 (the source's name)
[2] = read-out: LC50 (the source's name)

Cc1ccc(C(=O)Nc2ccc3c(c2NC(=O)c2ccc(C)cc2)C(=O)c2ccccc2C3=O)cc1
Activity (RPMI-8226): 101.77%

Cc1ccc(C(=O)Nc2c(NC(=O)CCl)ccc3c2C(=O)c2ccccc2C3=O)cc1
GI50 (HOP-92): 9.73 µM | LC50 (concentration giving 50% cell kill) (HOP-92): > 50 µM | TGI (HOP-92): 31.7 µM | GI50 (UACC-62): 9.92 µM | TGI (UACC-62): 17.9 µM | CC50 (UACC-62): 32.2 µM | CC50 (SF-539): 25.1 µM | CC50 (HCC 2998): 29.4 µM | CC50 (SNB-75): 30.5 µM | GI50 (MOLT-4): 2.29 µM | TGI (MOLT-4): 2.95 µM | CC50 (MOLT-4; [2]): > 50 µM | CC50 (SNB-19): 27.6 µM | GI50 (SN12C): 1.22 µM | TGI (SN12C): 3.66 µM | CC50 (SN12C): > 50 µM | GI50 (NCI/ADR-RES): 9.46 µM | TGI (NCI/ADR-RES): 30.7 µM | CC50 (NCI/ADR-RES): > 50 µM | GI50 (HCT-116): 1.05 µM | TGI (HCT-116): 2.46 µM | CC50 (HCT-116): 9.32 µM | GI50 (ACHN): 7.18 µM | TGI (ACHN): 14.3 µM | CC50 (ACHN): 28.6 µM | GI50 (SW-620): 1.87 µM | TGI (SW-620): 9.31 µM | CC50 (SW-620): > 50 µM | GI50 (BT-549): 2.58 µM | TGI (BT-549): 16.3 µM | CC50 (BT-549): > 50 µM | GI50 (HL-60(TB)): 6.14 µM | TGI (HL-60(TB)): 24.6 µM | CC50 (HL-60(TB); [2]): > 50 µM | GI50 (MDA-MB-468): 0.83 µM | TGI (MDA-MB-468): 1.82 µM | CC50 (MDA-MB-468): 3.98 µM | CC50 (UO-31): 41.3 µM | GI50 (IGROV-1): 5.6 µM | TGI (IGROV-1): 17 µM | CC50 (IGROV-1): > 50 µM | GI50 [1]: 1.64 µM | TGI [1]: 9.12 µM | CC50 [1]: > 50 µM | GI50 (OVCAR-8): 3.32 µM | TGI (OVCAR-8): 28.5 µM | CC50 (OVCAR-8): > 50 µM | GI50 (NCI-H460): 5.81 µM | LC50 (50% cell kill) (NCI-H460): 34.1 µM | TGI (NCI-H460): 14.1 µM | GI50 (HOP-62): 2.97 µM | LC50 (50% cell kill) (HOP-62): 24.4 µM | TGI (HOP-62): 9.49 µM | GI50 (MDA-MB-231): 6.51 µM | TGI (MDA-MB-231): > 50 µM | CC50 (MDA-MB-231): > 50 µM | GI50 (KM12): 5.56 µM | LC50 (KM12): 28.3 µM | TGI (KM12): 12.6 µM | GI50 (MDA-MB-435): 5.73 µM | TGI (MDA-MB-435): 19.5 µM | CC50 (MDA-MB-435): > 50 µM | GI50 (NCI-H226): 8.81 µM | TGI (NCI-H226): 20.8 µM | CC50 (NCI-H226): 49.1 µM | GI50 (A549): 12.3 µM | TGI (A549): 29.2 µM | CC50 (A549): > 50 µM | GI50 (EKVX): 1.98 µM | TGI (EKVX): 14.9 µM | CC50 (EKVX): > 50 µM | GI50 (CCRF-CEM): 2.54 µM | TGI (CCRF-CEM): > 50 µM | CC50 (CCRF-CEM; [2]): > 50 µM | GI50 (DU-145): 2.69 µM | TGI (DU-145): 9.07 µM | CC50 (DU-145): 23 µM | GI50 (U-251): 1.8 µM | TGI (U-251): 6.83 µM | CC50 (U-251): 30.2 µM

Cc1ccc(C(=O)Nc2c(NC(=O)CN3CCN(C)CC3)ccc3c2C(=O)c2ccccc2C3=O)cc1
GI50 (HOP-92): 0.87 µM | LC50 (concentration giving 50% cell kill) (HOP-92): > 100 µM | TGI (HOP-92): 9.19 µM | GI50 (UACC-62): 2.52 µM | CC50 (UACC-62): > 100 µM | GI50 (HCC 2998): 3 µM | TGI (HCC 2998): > 100 µM | CC50 (HCC 2998): > 100 µM | GI50 (SNB-75): > 100 µM | TGI (SNB-75): > 100 µM | CC50 (SNB-75): > 100 µM | CC50 (SNB-19): > 100 µM | TGI (SN12C): > 100 µM | CC50 (SN12C): > 100 µM | TGI (NCI/ADR-RES): > 100 µM | CC50 (NCI/ADR-RES): > 100 µM | GI50 (HCT-116): 3.08 µM | TGI (HCT-116): > 100 µM | CC50 (HCT-116): > 100 µM | TGI (ACHN): > 100 µM | CC50 (ACHN): > 100 µM | TGI (SW-620): > 100 µM | CC50 (SW-620): > 100 µM | GI50 (BT-549): > 100 µM | TGI (BT-549): > 100 µM | CC50 (BT-549): > 100 µM | GI50 (MDA-MB-468): 2.58 µM | TGI (MDA-MB-468): > 100 µM | CC50 (MDA-MB-468): > 100 µM | TGI (UO-31): > 100 µM | CC50 (UO-31): > 100 µM | GI50 (IGROV-1): > 100 µM | TGI (IGROV-1): > 100 µM | CC50 (IGROV-1): > 100 µM | GI50 [1]: > 100 µM | TGI [1]: > 100 µM | CC50 [1]: > 100 µM | GI50 (OVCAR-8): > 100 µM | TGI (OVCAR-8): > 100 µM | CC50 (OVCAR-8): > 100 µM | GI50 (NCI-H460): 3.36 µM | LC50 (50% cell kill) (NCI-H460): > 100 µM | TGI (NCI-H460): > 100 µM | GI50 (HOP-62): > 100 µM | LC50 (50% cell kill) (HOP-62): > 100 µM | TGI (HOP-62): > 100 µM | GI50 (MDA-MB-231): 3.3 µM | TGI (MDA-MB-231): > 100 µM | CC50 (MDA-MB-231): > 100 µM | LC50 (KM12): > 100 µM | TGI (KM12): > 100 µM | GI50 (MDA-MB-435): 3.13 µM | TGI (MDA-MB-435): > 100 µM | CC50 (MDA-MB-435): > 100 µM | GI50 (NCI-H226): > 100 µM | TGI (NCI-H226): > 100 µM | CC50 (NCI-H226): > 100 µM | TGI (A549): > 100 µM | CC50 (A549): > 100 µM | TGI (EKVX): > 100 µM | CC50 (EKVX): > 100 µM | GI50 (DU-145): > 100 µM | TGI (DU-145): > 100 µM | CC50 (DU-145): > 100 µM | GI50 (U-251): 3.64 µM | TGI (U-251): > 100 µM | CC50 (U-251): > 100 µM
